test system: Mycobacterium tuberculosis; assay: Inhibition of Mycobacterium tuberculosis IMPDH deltaCBS mutant assessed as reduction in NADH production using IMP as substrate at 100 uM preincubated for 5 mins followed by substrate addition measured for 32 mins in presence of NAD+

SMILES | inhibition [%]
O=C(O)CSc1nc(-c2ccccc2)c[nH]1 | < 5
Brc1ccc(-c2c[nH]cn2)cc1 | < 5
O=C(CSc1nc(-c2ccc(Br)cc2)c[nH]1)Nc1ccc(-c2c[nH]cn2)cc1 | 20
O=C(NCc1ncc(-c2ccc(Br)cc2)[nH]1)Nc1ccc(-c2c[nH]cn2)cc1 | 56
O=C(CSc1nc(-c2ccccc2)c[nH]1)Nc1ccc2occc2c1 | 36
O=C(CSc1nc(-c2ccc(Br)cc2)c[nH]1)Nc1ccc(I)cc1 | 30
CC(C)NC(=O)CSc1nc(-c2ccccc2)c[nH]1 | < 5
O=C(CSc1nc(-c2ccc(Br)cc2)c[nH]1)Nc1ccccc1 | 13
O=C(CSc1nc(-c2ccccc2)c[nH]1)Nc1ccc(I)cc1 | 46
O=C(CSc1nc(-c2ccc(Br)cc2)c[nH]1)Nc1ccc2occc2c1 | 31
O=C(O)CSc1nc(-c2ccc(Br)cc2)c[nH]1 | < 5
O=C(CSc1nc(-c2ccccc2)c[nH]1)Nc1ccc(-c2c[nH]cn2)cc1 | 24
O=C(CSc1ncc(-c2ccccc2)[nH]1)Nc1ccccc1 | < 5

test system: Mycobacterium tuberculosis; assay: (§1) Mixed-type inhibition of Mycobacterium tuberculosis IMPDH deltaCBS mutant assessed as reduction in NADH production preincubated for 5 mins followed by substrate IMP addition at increasing concentration measured for 32 mins in presence of constant concentration of NAD+ by Lineweaver-Burk plot analysis

SMILES | alphaKi [µM]
Cc1ccc(-c2nc(C(=O)O)cs2)cc1 | 398

test system: Mycobacterium tuberculosis; assay: as §1, with “Uncompetitive” for “Mixed-type”

SMILES | alphaKi [µM]
COc1ccc(OC(C)C(=O)Nc2ccc(I)cc2)cc1 (stereo unspecified) | 0.86

test system: Mycobacterium tuberculosis; assay: Inhibition of Mycobacterium tuberculosis IMPDH deltaCBS mutant assessed as reduction in NADH production using IMP as substrate at 10 uM preincubated for 5 mins followed by substrate addition measured for 32 mins in presence of NAD+

SMILES | inhibition [%]
CC(Oc1ccc(-c2cn(C)cn2)cc1)C(=O)Nc1nc(-c2ccc(I)cc2)c[nH]1 (stereo unspecified) | 96
CC(Oc1ccc(-c2cn(C)cn2)cc1)C(=O)Nc1ccccc1 (stereo unspecified) | 4
CC(Oc1ccc(-c2cn(C)cn2)cc1)C(=O)Nc1nc(-c2ccc(N3CCOCC3)cc2)c[nH]1 (stereo unspecified) | 94
C[C@H](Oc1ccc(-c2cn(C)cn2)cc1)C(=O)Nc1nc(-c2ccc(Br)cc2)c[nH]1 | 99
CC(Oc1ccc(-c2cn(C)cn2)cc1)C(=O)Nc1nc(-c2ccc(Br)cc2)co1 (stereo unspecified) | 83
COc1ccc(OC(C)C(=O)Nc2ccc(I)cc2)cc1 (stereo unspecified) | 92
CC(Oc1ccc(-c2cn(C)cn2)cc1)C(=O)Nc1nc(-c2ccc(Br)cc2)c[nH]1 (stereo unspecified) | 99
CC(Oc1ccc(-c2cn(C)cn2)cc1)C(=O)Nc1ccc(I)cc1 (stereo unspecified) | 97
COc1ccc(-c2c[nH]c(NC(=O)C(C)Oc3ccc(-c4cn(C)cn4)cc3)n2)cc1 (stereo unspecified) | 95
CC(Oc1ccc(-c2cn(C)cn2)cc1)C(=O)Nc1nc(-c2ccccc2)c[nH]1 (stereo unspecified) | 77

test system: Mycobacterium tuberculosis; assay: Inhibition of Mycobacterium tuberculosis IMPDH deltaCBS mutant assessed as reduction in NADH production at 1 mM using IMP as substrate preincubated for 5 mins followed by substrate addition measured for 32 mins in presence of NAD+

SMILES | inhibition [%]
Brc1ccc(-c2c[nH]cn2)cc1 | 65
OCc1ccc2sccc2c1 | 53
Oc1ccc2ccc(O)cc2c1 | 77
O=C(O)c1cc2cccc(O)c2cc1O | 98
Oc1cccc2ccccc12 | 68
Nc1n[nH]c(-c2ccccc2)c1Br | 53
Clc1ccc(-c2cnc[nH]2)cc1 | 59
COc1ccc2ccc(O)cc2c1 | 66
Nc1ccc(-n2ccnc2)cc1 | 64
Oc1ccc2ccccc2c1 | 57
CC1(C)Cc2cccc(CO)c2O1 | 99
Nc1[nH]ncc1-c1cccc(Br)c1 | 50
O=C(O)c1ccccc1-n1cccc1 | 72
O=C(O)c1cc2sccc2s1 | 86
N#Cc1c[nH]c2ccccc12 | 51
Cc1ccc(-c2nc(C(=O)O)cs2)cc1 | 88
CC(=O)Nc1cc(C)ccc1O | 79

test system: Mycobacterium tuberculosis; assay: Uncompetitive inhibition of Mycobacterium tuberculosis IMPDH deltaCBS mutant expressed in Escherichia coli BL21(DE3) in presence of IMP and NAD+
In short: (§2)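 Enzyme was Mth IMPDH ΔCBS expressed in E. coli BL21(DE3) at 18°C with 500 µM IPTG, then Ni-IMAC purified, TEV-cleaved and run on gel filtration; assay buffer and 37°C conditions as in the activity assay. […] Initial rates were fit to uncompetitive or mixed inhibition equations, and the pattern was read from Lineweaver-Burk plots.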

SMILES | alphaKi [µM]
COc1c(C)c2c(c(O)c1C/C=C(\C)Cn1cc(COC[C@H]3O[C@@H](n4cnc5c(N)ncnc54)[C@H](O)[C@@H]3O)nn1)C(=O)OC2 | 1
C=C(C)c1cccc(C(C)(C)NC(=O)Nc2ccc(Cl)c(C(=O)N(C)C)c2)c1 | 0.009

test system: Mycobacterium tuberculosis; assay: Uncompetitive inhibition of Mycobacterium tuberculosis IMPDH deltaCBS mutant; in short: as §2

SMILES | alphaKi [µM]
O=C(C1CCCCC1)N1CCN(S(=O)(=O)c2ccc3cnccc3c2)CC1 | 0.12
Cc1n[nH]c(C)c1S(=O)(=O)Nc1ccc2c[nH]nc2c1 | 0.22
